Test system: HEK-293T
Experiment: Multiplex assay against HEK293T
Type: toxicity, cell-based
Settings: human
Method in brief: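 Phenotypes for tubulin, mitochondrial mass and membrane permeability are expressed as per cents of healthy-nucleus cells. Cells were stained live at seeding with Hoechst33342, BioTracker Green Microtubule Cytoskeleton Dye, MitoTracker Red and Annexin V Alexa Fluor 680, then imaged after compound addition on a CQ1 microscope at 37°C and 5% CO2. Machine-learning gating in CellPathfinder separated Hoechst high-intensity objects from normal cells, divided normal cells by nuclear state (healthy, pyknosed, fragmented) and divided pyknosed cells into mitotic or apoptotic.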

[1] = 12 h, 1 µM, compound concentration 1 uM, replicate 1
[2] = 12 h, 1 µM, compound concentration 1 uM, replicate 2
[3] = 12 h, 10 µM, compound concentration 10 uM, replicate 1
[4] = 12 h, 10 µM, compound concentration 10 uM, replicate 2
[5] = 24 h, 1 µM, compound concentration 1 uM, replicate 1
[6] = 24 h, 1 µM, compound concentration 1 uM, replicate 2
[7] = 24 h, 10 µM, compound concentration 10 uM, replicate 1
[8] = 24 h, 10 µM, compound concentration 10 uM, replicate 2
[9] = 48 h, 1 µM, compound concentration 1 uM, replicate 1
[10] = 48 h, 1 µM, compound concentration 1 uM, replicate 2
[11] = 48 h, 10 µM, compound concentration 10 uM, replicate 1
[12] = 48 h, 10 µM, compound concentration 10 uM, replicate 2

## CC(C)c1noc(N2CCC(COc3ccc(-c4ccc(S(C)(=O)=O)cc4)nc3)CC2)n1 [GSK-1292263]
[1]
  Population Apoptotic (%): 37%
  Population Fragmented Nuclei (%): 8%
  Population Healthy Nuclei (%): 78%
  Population Hoechst High Intensity Objects (%): 5%
  Population Membrane Permeable-Phenotype (%): 0%
  Population Mitochondria Different-Phenotype (%): 42%
  Population Mitotic Cells (%): 62%
  Population Normal (%): 94%
  Population Pyknosed Nuclei (%): 12%
  Population Tubulin-Different-Phenotype (%): 32%
  Total Cell Count: 440
[2]
  Population Apoptotic (%): 25%
  Population Fragmented Nuclei (%): 6%
  Population Healthy Nuclei (%): 86%
  Population Hoechst High Intensity Objects (%): 6%
  Population Mitochondria Different-Phenotype (%): 53%
  Population Mitotic Cells (%): 74%
  Population Normal (%): 93%
  Population Pyknosed Nuclei (%): 7%
  Population Tubulin-Different-Phenotype (%): 13%
  Total Cell Count: 522
[3]
  Population Apoptotic (%): 50%
  Population Fragmented Nuclei (%): 6%
  Population Healthy Nuclei (%): 71%
  Population Hoechst High Intensity Objects (%): 13%
  Population Membrane Permeable-Phenotype (%): 0%
  Population Mitochondria Different-Phenotype (%): 69%
  Population Mitotic Cells (%): 50%
  Population Normal (%): 86%
  Population Pyknosed Nuclei (%): 22%
  Population Tubulin-Different-Phenotype (%): 55%
  Total Cell Count: 311
[4]
  Population Apoptotic (%): 43%
  Population Fragmented Nuclei (%): 7%
  Population Healthy Nuclei (%): 78%
  Population Hoechst High Intensity Objects (%): 16%
  Population Mitochondria Different-Phenotype (%): 77%
  Population Mitotic Cells (%): 56%
  Population Normal (%): 83%
  Population Pyknosed Nuclei (%): 13%
  Population Tubulin-Different-Phenotype (%): 40%
  Total Cell Count: 279
[5]
  Population Apoptotic (%): 23%
  Population Fragmented Nuclei (%): 8%
  Population Healthy Nuclei (%): 78%
  Population Hoechst High Intensity Objects (%): 5%
  Population Membrane Permeable-Phenotype (%): 0%
  Population Mitochondria Different-Phenotype (%): 27%
  Population Mitotic Cells (%): 76%
  Population Normal (%): 94%
  Population Pyknosed Nuclei (%): 12%
  Population Tubulin-Different-Phenotype (%): 25%
  Total Cell Count: 545
[6]
  Population Apoptotic (%): 25%
  Population Fragmented Nuclei (%): 7%
  Population Healthy Nuclei (%): 82%
  Population Hoechst High Intensity Objects (%): 3%
  Population Mitochondria Different-Phenotype (%): 29%
  Population Mitotic Cells (%): 74%
  Population Normal (%): 96%
  Population Pyknosed Nuclei (%): 9%
  Population Tubulin-Different-Phenotype (%): 9%
  Total Cell Count: 608
[7]
  Population Apoptotic (%): 64%
  Population Fragmented Nuclei (%): 8%
  Population Healthy Nuclei (%): 79%
  Population Hoechst High Intensity Objects (%): 8%
  Population Membrane Permeable-Phenotype (%): 0%
  Population Mitochondria Different-Phenotype (%): 58%
  Population Mitotic Cells (%): 35%
  Population Normal (%): 91%
  Population Pyknosed Nuclei (%): 12%
  Population Tubulin-Different-Phenotype (%): 49%
  Total Cell Count: 384
[8]
  Population Apoptotic (%): 46%
  Population Fragmented Nuclei (%): 11%
  Population Healthy Nuclei (%): 74%
  Population Hoechst High Intensity Objects (%): 10%
  Population Mitochondria Different-Phenotype (%): 59%
  Population Mitotic Cells (%): 53%
  Population Normal (%): 89%
  Population Pyknosed Nuclei (%): 13%
  Population Tubulin-Different-Phenotype (%): 28%
  Total Cell Count: 354
[9]
  Population Apoptotic (%): 22%
  Population Fragmented Nuclei (%): 10%
  Population Healthy Nuclei (%): 81%
  Population Hoechst High Intensity Objects (%): 3%
  Population Membrane Permeable-Phenotype (%): 1%
  Population Mitochondria Different-Phenotype (%): 23%
  Population Mitotic Cells (%): 77%
  Population Normal (%): 96%
  Population Pyknosed Nuclei (%): 8%
  Population Tubulin-Different-Phenotype (%): 14%
  Total Cell Count: 865
[10]
  Population Apoptotic (%): 23%
  Population Healthy Nuclei (%): 83%
  Population Hoechst High Intensity Objects (%): 1%
  Population Mitochondria Different-Phenotype (%): 14%
  Population Mitotic Cells (%): 76%
  Population Normal (%): 98%
  Population Pyknosed Nuclei (%): 5%
  Population Tubulin-Different-Phenotype (%): 10%
  Total Cell Count: 882
[11]
  Population Apoptotic (%): 32%
  Population Fragmented Nuclei (%): 10%
  Population Healthy Nuclei (%): 79%
  Population Hoechst High Intensity Objects (%): 10%
  Population Membrane Permeable-Phenotype (%): 0%
  Population Mitochondria Different-Phenotype (%): 50%
  Population Mitotic Cells (%): 67%
  Population Normal (%): 89%
  Population Pyknosed Nuclei (%): 9%
  Population Tubulin-Different-Phenotype (%): 28%
  Total Cell Count: 506
[12]
  Population Apoptotic (%): 30%
  Population Fragmented Nuclei (%): 13%
  Population Healthy Nuclei (%): 78%
  Population Hoechst High Intensity Objects (%): 5%
  Population Mitochondria Different-Phenotype (%): 37%
  Population Mitotic Cells (%): 69%
  Population Normal (%): 94%
  Population Pyknosed Nuclei (%): 8%
  Population Tubulin-Different-Phenotype (%): 18%
  Total Cell Count: 595
